Results taken from ChEMBL document CHEMBL1811814, “Synthesis and evaluation of indole, pyrazole, chromone and pyrimidine based conjugates for tumor growth inhibitory activities--development of highly efficacious cytotoxic agents” (Eur J Med Chem, 2010).

How the values were obtained:
Type in all cases: functional
Set-up in all cases: scale not given: the % may be the effect or the level left
[1] = test system: HOP-62; experiment: Growth inhibition of human HOP62 cells assessed tumor cell growth at 10^-5 M
Outline: (§1)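 NCI 60-human-tumor-cell-line panel screen. Each compound was tested at a single concentration of 10^-5 M, and percent growth of tumor cells was recorded for each cell line. Growth inhibition was expressed from these percent-growth values.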

[2] = test system: SN12C; experiment: Growth inhibition of human SN12C cells assessed tumor cell growth at 10^-5 M; outline: as §1
[3] = test system: HCT-116; experiment: Growth inhibition of human HCT116 cells assessed tumor cell growth at 10^-5 M; outline: as §1
[4] = test system: SNB-75; experiment: Growth inhibition of human SNB75 cells assessed tumor cell growth at 10^-5 M
Outline: (§2)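 Single-dose screen at 10^-5 M across the 60 human tumor cell line panel, run to NCI standards. The value is the percent growth of each cell line in the presence of compound. Compounds active at this dose moved on to five-concentration testing (10^-4 to 10^-8 M).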

[5] = test system: SK-MEL-28; experiment: Growth inhibition of human SK-MEL-28 cells assessed tumor cell growth at 10^-5 M; outline: as §1
[6] = test system: DU-145; experiment: Growth inhibition of human DU145 cells assessed tumor cell growth at 10^-5 M; outline: as §1
[7] = test system: CAKI-1; experiment: Growth inhibition of human Caki1 cells assessed tumor cell growth at 10^-5 M; outline: as §1
[8] = test system: OVCAR-8; experiment: Growth inhibition of human OVCAR8 cells assessed tumor cell growth at 10^-5 M; outline: as §1
[9] = test system: M14; experiment: Growth inhibition of human M14 cells assessed tumor cell growth at 10^-5 M; outline: as §1
[10] = test system: HL-60(TB); experiment: Growth inhibition of human HL-60(TB) cells assessed tumor cell growth at 10^-5 M
Outline: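 HL-60(TB), part of the 60-line panel, tested at a single concentration of 10^-5 M. The read-out is percent tumor cell growth relative to untreated growth.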

[11] = test system: SW-620; experiment: Growth inhibition of human SW620 cells assessed tumor cell growth at 10^-5 M; outline: as §2
[12] = test system: Malme-3M; experiment: Growth inhibition of human MALME-3M cells assessed tumor cell growth at 10^-5 M; outline: as §1
[13] = test system: A549; experiment: Growth inhibition of human A549 cells assessed tumor cell growth at 10^-5 M; outline: as §1
[14] = test system: OVCAR-5; experiment: Growth inhibition of human OVCAR5 cells assessed tumor cell growth at 10^-5 M; outline: as §1
[15] = test system: LOX IMVI; experiment: Growth inhibition of human LOXIMVI cells assessed tumor cell growth at 10^-5 M; outline: as §1
[16] = test system: EKVX; experiment: Growth inhibition of human EKVX cells assessed tumor cell growth at 10^-5 M; outline: as §1
[17] = test system: SNB-19; experiment: Growth inhibition of human SNB19 cells assessed tumor cell growth at 10^-5 M; outline: as §2
[18] = Growth inhibition of human Hs 578T cells assessed tumor cell growth at 10^-5 M; outline: as §1
[19] = test system: OVCAR-4; experiment: Growth inhibition of human OVCAR4 cells assessed tumor cell growth at 10^-5 M; outline: as §1
[20] = test system: T47D; experiment: Growth inhibition of human T47D cells assessed tumor cell growth at 10^-5 M; outline: as §2
[21] = test system: SK-MEL-5; experiment: Growth inhibition of human SK-MEL-5 cells assessed tumor cell growth at 10^-5 M; outline: as §1
[22] = test system: TK-10; experiment: Growth inhibition of human TK10 cells assessed tumor cell growth at 10^-5 M; outline: as §2
[23] = test system: SR; experiment: Growth inhibition of human SR cells assessed tumor cell growth at 10^-5 M; outline: as §2
[24] = test system: U-251; experiment: Growth inhibition of human U251 cells assessed tumor cell growth at 10^-5 M; outline: as §2
[25] = test system: SK-OV-3; experiment: Growth inhibition of human SKOV3 cells assessed tumor cell growth at 10^-5 M; outline: as §1
[26] = test system: NCI/ADR-RES; experiment: Growth inhibition of human NCI/ADR-RES cells assessed tumor cell growth at 10^-5 M; outline: as §1
[27] = test system: UO-31; experiment: Growth inhibition of human UO31 cells assessed tumor cell growth at 10^-5 M; outline: as §2
[28] = test system: UACC-62; experiment: Growth inhibition of human UACC62 cells assessed tumor cell growth at 10^-5 M; outline: as §2
[29] = test system: NCI-H322M; experiment: Growth inhibition of human NCI-H322M cells assessed tumor cell growth at 10^-5 M; outline: as §1
[30] = test system: SF-268; experiment: Growth inhibition of human SF268 cells assessed tumor cell growth at 10^-5 M; outline: as §1
[31] = test system: MDA-MB-468; experiment: Growth inhibition of human MDA-MB-468 cells assessed tumor cell growth at 10^-5 M; outline: as §1
[32] = test system: SK-MEL-2; experiment: Growth inhibition of human SK-MEL-2 cells assessed tumor cell growth at 10^-5 M; outline: as §1
[33] = test system: 786-0; experiment: Growth inhibition of human 786-0 cells assessed tumor cell growth at 10^-5 M; outline: as §1
[34] = test system: MOLT-4; experiment: Growth inhibition of human MOLT4 cells assessed tumor cell growth at 10^-5 M; outline: as §1
[35] = test system: K562; experiment: Growth inhibition of human K562 cells assessed tumor cell growth at 10^-5 M; outline: as §1
[36] = test system: SF-539; experiment: Growth inhibition of human SF539 cells assessed tumor cell growth at 10^-5 M; outline: as §1
[37] = test system: NCI-H522; experiment: Growth inhibition of human NCI-H522 cells assessed tumor cell growth at 10^-5 M; outline: as §1
[38] = test system: MCF7; experiment: Growth inhibition of human MCF7 cells assessed tumor cell growth at 10^-5 M; outline: as §1
[39] = test system: HCT-15; experiment: Growth inhibition of human HCT15 cells assessed tumor cell growth at 10^-5 M; outline: as §1
[40] = test system: COLO 205; experiment: Growth inhibition of human COLO205 cells assessed tumor cell growth at 10^-5 M; outline: as §1
[41] = test system: SF-295; experiment: Growth inhibition of human SF295 cells assessed tumor cell growth at 10^-5 M; outline: as §1
[42] = Growth inhibition of human […] cells assessed tumor cell growth at 10^-5 M; outline: as §1
[43] = test system: ACHN; experiment: Growth inhibition of human ACHN cells assessed tumor cell growth at 10^-5 M; outline: as §1
[44] = test system: KM12; experiment: Growth inhibition of human KM12 cells assessed tumor cell growth at 10^-5 M; outline: as §1
[45] = test system: IGROV-1; experiment: Growth inhibition of human IGROV1 cells assessed tumor cell growth at 10^-5 M; outline: as §1
[46] = test system: NCI-H460; experiment: Growth inhibition of human NCI-H460 cells assessed tumor cell growth at 10^-5 M; outline: as §1
[47] = test system: MDA-MB-435; experiment: Growth inhibition of human MDA-MB-435 cells assessed tumor cell growth at 10^-5 M; outline: as §1
[48] = test system: NCI-H23; experiment: Growth inhibition of human NCI-H23 cells assessed tumor cell growth at 10^-5 M; outline: as §1
[49] = test system: RXF 393; experiment: Growth inhibition of human RXF393 cells assessed tumor cell growth at 10^-5 M; outline: as §1
[50] = test system: PC-3; experiment: Growth inhibition of human PC3 cells assessed tumor cell growth at 10^-5 M; outline: as §1
[51] = test system: MDA-MB-231; experiment: Growth inhibition of human MDA-MB-231 cells assessed tumor cell growth at 10^-5 M; outline: as §1
[52] = test system: OVCAR-3; experiment: Growth inhibition of human OVCAR3 cells assessed tumor cell growth at 10^-5 M; outline: as §1
[53] = test system: A498; experiment: Growth inhibition of human A498 cells assessed tumor cell growth at 10^-5 M; outline: as §1
[54] = test system: HT-29; experiment: Growth inhibition of human HT-29 cells assessed tumor cell growth at 10^-5 M; outline: as §1
[55] = test system: NCI-H226; experiment: Growth inhibition of human NCI-H226 cells assessed tumor cell growth at 10^-5 M; outline: as §1

Structure (SMILES): O=C1/C(=C\c2cn(Cc3ccccc3)c3ccccc23)c2ccccc2N1Cc1ccccc1
- Activity [1]: 90.9%
- Activity [2]: 104%
- Activity [3]: 64.7%
- Activity [4]: 89.5%
- Activity [5]: 104.8%
- Activity [6]: 100.2%
- Activity [7]: 72%
- Activity [8]: 88.9%
- Activity [9]: 96.6%
- Activity [10]: 103.6%
- Activity [11]: 97.1%
- Activity [12]: 121.4%
- Activity [13]: 81.6%
- Activity [14]: 106.7%
- Activity [15]: 84%
- Activity [16]: 85.2%
- Activity [17]: 106.1%
- Activity [18]: 96%
- Activity [19]: 84.4%
- Activity [20]: 57%
- Activity [21]: 84.4%
- Activity [22]: 85.3%
- Activity [23]: 96.6%
- Activity [24]: 92.9%
- Activity [25]: 92.4%
- Activity [26]: 92%
- Activity [27]: 82.3%
- Activity [28]: 82.6%
- Activity [29]: 103.8%
- Activity [30]: 92.3%
- Activity [31]: 46.6%
- Activity [32]: 86.4%
- Activity [33]: 99.1%
- Activity [34]: 98.9%
- Activity [35]: 95.2%
- Activity [36]: 94.7%
- Activity [37]: 31.8%
- Activity [38]: 3.6%
- Activity [39]: 77.7%
- Activity [40]: 89.8%
- Activity [41]: 108.8%
- Activity [42]: 76.9%
- Activity [43]: 85.4%
- Activity [44]: 87.9%
- Activity [45]: 66.8%
- Activity [46]: 88.6%
- Activity [47]: 110.5%
- Activity [48]: 88.6%
- Activity [49]: 73.5%
- Activity [50]: 80.8%
- Activity [51]: 100.6%
- Activity [52]: 84.3%
- Activity [53]: 96.6%
- Activity [54]: 90%

Structure (SMILES): O=C1/C(=C\c2cn(C(=O)c3ccc(Cl)cc3)c3ccccc23)c2ccccc2N1C(=O)c1ccc(Cl)cc1
- Activity [1]: 61.3%
- Activity [2]: 80.7%
- Activity [3]: 65.1%
- Activity [4]: 54.4%
- Activity [5]: 103%
- Activity [6]: 85%
- Activity [7]: 73.8%
- Activity [8]: 78.6%
- Activity [9]: 79.1%
- Activity [10]: 54.1%
- Activity [11]: 93.1%
- Activity [12]: 126%
- Activity [13]: 63.2%
- Activity [14]: 114.7%
- Activity [15]: 67.7%
- Activity [16]: 70.7%
- Activity [17]: 98.2%
- Activity [18]: 80.5%
- Activity [19]: 71.9%
- Activity [20]: 61.7%
- Activity [21]: 74.8%
- Activity [22]: 55.3%
- Activity [23]: 56.1%
- Activity [24]: 74.1%
- Activity [25]: 77%
- Activity [26]: 83.4%
- Activity [27]: 64.4%
- Activity [28]: 88.9%
- Activity [55]: 89.4%
- Activity [29]: 98.5%
- Activity [30]: 77.5%
- Activity [31]: 51.7%
- Activity [32]: 49.8%
- Activity [33]: 93.7%
- Activity [34]: 61.5%
- Activity [35]: 83.8%
- Activity [36]: 67.3%
- Activity [37]: 6%
- Activity [38]: 71.1%
- Activity [39]: 65.8%
- Activity [40]: 104.7%
- Activity [41]: 101.9%
- Activity [42]: 57.4%
- Activity [43]: 63.2%
- Activity [44]: 24.2%
- Activity [45]: 80%
- Activity [46]: 86%
- Activity [47]: 97.5%
- Activity [48]: 83.1%
- Activity [49]: 83.2%
- Activity [50]: 65.7%
- Activity [51]: 81.2%
- Activity [52]: 84.2%
- Activity [53]: 81%
- Activity [54]: 70.4%
